# Test results reported in ChEMBL document CHEMBL3758132, “Dissecting structure-activity-relationships of crebinostat: Brain penetrant HDAC inhibitors for neuroepigenetic regulation” (Bioorg Med Chem Lett, 2016).
# Calls of active or inactive are those of the source. The rule behind the calls is not given here.
# Columns and labels:
# Histone deacetylase 1 = Histone deacetylase 1 (Homo sapiens, UniProt Q13547); assay: Inhibition of human recombinant HDAC1 using acetyllysine tripeptide coupled with 7-amino-4-methylcoumarin as substrate by fluorescence assay
# Chain of Histone deacetylase 1 (Q13547 whole entry): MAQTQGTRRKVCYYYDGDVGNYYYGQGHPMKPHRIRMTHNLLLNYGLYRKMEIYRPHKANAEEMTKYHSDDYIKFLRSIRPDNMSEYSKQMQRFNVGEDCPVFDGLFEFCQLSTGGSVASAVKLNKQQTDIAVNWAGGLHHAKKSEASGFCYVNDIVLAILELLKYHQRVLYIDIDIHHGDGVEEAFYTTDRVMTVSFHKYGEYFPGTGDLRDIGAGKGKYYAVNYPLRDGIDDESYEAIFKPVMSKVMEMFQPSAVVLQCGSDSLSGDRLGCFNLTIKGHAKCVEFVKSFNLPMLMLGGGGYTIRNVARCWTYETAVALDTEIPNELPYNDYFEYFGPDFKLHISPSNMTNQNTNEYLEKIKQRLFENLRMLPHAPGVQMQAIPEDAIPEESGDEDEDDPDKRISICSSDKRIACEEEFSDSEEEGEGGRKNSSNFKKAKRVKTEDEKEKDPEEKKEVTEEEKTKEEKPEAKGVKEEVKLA
# Histone deacetylase 2 = Histone deacetylase 2 (Homo sapiens, UniProt Q92769); assay: Inhibition of human recombinant HDAC2 using acetyllysine tripeptide coupled with 7-amino-4-methylcoumarin as substrate by fluorescence assay
# Chain of Histone deacetylase 2 (Q92769 whole entry): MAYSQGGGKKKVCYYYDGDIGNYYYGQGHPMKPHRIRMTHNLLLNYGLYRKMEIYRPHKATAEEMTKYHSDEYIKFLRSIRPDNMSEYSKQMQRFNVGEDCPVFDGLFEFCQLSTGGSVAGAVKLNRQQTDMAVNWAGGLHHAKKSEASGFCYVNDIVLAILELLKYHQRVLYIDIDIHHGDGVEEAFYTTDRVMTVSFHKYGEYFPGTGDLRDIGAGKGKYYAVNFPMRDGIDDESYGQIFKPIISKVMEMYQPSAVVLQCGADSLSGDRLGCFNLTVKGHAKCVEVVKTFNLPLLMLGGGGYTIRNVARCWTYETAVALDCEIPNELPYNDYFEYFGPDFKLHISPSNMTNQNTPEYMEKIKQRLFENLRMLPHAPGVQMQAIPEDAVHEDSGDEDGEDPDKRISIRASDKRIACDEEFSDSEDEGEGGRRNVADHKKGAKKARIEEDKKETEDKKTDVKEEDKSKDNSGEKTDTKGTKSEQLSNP
# Histone deacetylase 3 = Histone deacetylase 3 (Homo sapiens, UniProt O15379); assay: Inhibition of human recombinant HDAC3 using acetyllysine tripeptide coupled with 7-amino-4-methylcoumarin as substrate by fluorescence assay
# Chain of Histone deacetylase 3 (O15379 whole entry): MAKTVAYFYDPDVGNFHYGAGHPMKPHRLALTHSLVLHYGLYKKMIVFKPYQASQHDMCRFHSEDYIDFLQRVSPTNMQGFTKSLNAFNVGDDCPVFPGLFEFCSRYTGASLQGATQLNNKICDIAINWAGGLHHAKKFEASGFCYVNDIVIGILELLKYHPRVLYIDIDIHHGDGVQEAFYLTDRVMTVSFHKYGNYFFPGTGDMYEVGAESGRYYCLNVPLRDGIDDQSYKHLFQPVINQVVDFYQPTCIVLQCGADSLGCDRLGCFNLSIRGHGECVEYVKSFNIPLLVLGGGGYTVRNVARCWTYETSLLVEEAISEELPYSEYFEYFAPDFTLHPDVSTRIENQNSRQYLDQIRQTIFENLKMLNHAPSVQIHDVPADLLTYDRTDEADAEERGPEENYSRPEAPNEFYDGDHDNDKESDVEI
# [1] = Cmax in C57BL/6 mouse brain at 25 mg/kg, ip after 1 hr by LC/MS/MS analysis; format: ADME, organism-based; parameters: dose 25 mg/kg, route intraperitoneal
# Outline: (§1)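 Mice dosed intraperitoneally at 25 mg/kg. Brains and peripheral blood were collected at each point of a 6-point time course, three mice per time point. Compound concentration was measured in processed brain and blood samples. PK parameters were derived from the concentration-time profiles.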
# [2] = Inhibition of HDAC in mouse forebrain primary neurons assessed as acetylation of histone H3K9 after 24 hrs by immunofluorescence assay
# [3] = Cmax in C57BL/6 mouse brain at 25 mg/kg, ip after 0.5 hrs by LC/MS/MS analysis; format: ADME, organism-based; parameters: dose 25 mg/kg, route intraperitoneal; outline: as §1
# [4] = Cmax in C57BL/6 mouse brain at 25 mg/kg, ip after 2 hrs by LC/MS/MS analysis; format: ADME, organism-based; parameters: dose 25 mg/kg, route intraperitoneal; outline: as §1
# [5] = Cmax in C57BL/6 mouse brain at 25 mg/kg, ip after 6 hrs by LC/MS/MS analysis; format: ADME, organism-based; parameters: dose 25 mg/kg, route intraperitoneal; outline: as §1
# [6] = Cmax in C57BL/6 mouse brain at 25 mg/kg, ip after 24 hrs by LC/MS/MS analysis; format: ADME, organism-based; parameters: dose 25 mg/kg, route intraperitoneal; outline: as §1
# [7] = Cmax in C57BL/6 mouse plasma at 25 mg/kg, ip after 1 hr by LC/MS/MS analysis; format: ADME, organism-based; parameters: dose 25 mg/kg, route intraperitoneal; outline: as §1
# [8] = Cmax in C57BL/6 mouse plasma at 25 mg/kg, ip after 0.5 hrs by LC/MS/MS analysis; format: ADME, organism-based; parameters: dose 25 mg/kg, route intraperitoneal; outline: as §1
# [9] = Cmax in C57BL/6 mouse plasma at 25 mg/kg, ip after 2 hrs by LC/MS/MS analysis; format: ADME, organism-based; parameters: dose 25 mg/kg, route intraperitoneal; outline: as §1
# [10] = Cmax in C57BL/6 mouse plasma at 25 mg/kg, ip after 6 hrs by LC/MS/MS analysis; format: ADME, organism-based; parameters: dose 25 mg/kg, route intraperitoneal; outline: as §1
# [11] = Cmax in C57BL/6 mouse plasma at 25 mg/kg, ip after 12 hrs by LC/MS/MS analysis; format: ADME, organism-based; parameters: dose 25 mg/kg, route intraperitoneal; outline: as §1
# [12] = Cmax in C57BL/6 mouse plasma at 25 mg/kg, ip after 24 hrs by LC/MS/MS analysis; format: ADME, organism-based; parameters: dose 25 mg/kg, route intraperitoneal; outline: as §1
# [13] = Tmax in C57BL/6 mouse plasma at 25 mg/kg, ip after 0.5 to 24 hrs by LC/MS/MS analysis; format: ADME, organism-based; outline: as §1
# [14] = AUClast in C57BL/6 mouse plasma at 25 mg/kg, ip after 0.5 to 24 hrs by LC/MS/MS analysis; format: ADME, organism-based; outline: as §1
# [15] = AUCinfinity in C57BL/6 mouse plasma at 25 mg/kg, ip after 0.5 to 24 hrs by LC/MS/MS analysis; format: ADME, organism-based; parameters: dose 25 mg/kg, route intraperitoneal, time infinity; outline: as §1
# Mus musculus [16] = assay: Half life in C57BL/6 mouse plasma at 25 mg/kg, ip after 0.5 to 24 hrs by LC/MS/MS analysis; format: ADME, organism-based; conditions: in vivo; outline: as §1
# [17] = Apparent clearance in C57BL/6 mouse plasma at 25 mg/kg, ip after 0.5 to 24 hrs by LC/MS/MS analysis; format: ADME, organism-based; outline: as §1
# [18] = Mean Residence time up to the last quantifiable time-point in C57BL/6 mouse plasma at 25 mg/kg, ip after 0.5 to 24 hrs by LC/MS/MS analysis; format: ADME, organism-based; outline: as §1
# [19] = Tmax in C57BL/6 mouse brain at 25 mg/kg, ip after 0.5 to 24 hrs by LC/MS/MS analysis; format: ADME, organism-based; outline: as §1
# [20] = AUClast in C57BL/6 mouse brain at 25 mg/kg, ip after 0.5 to 24 hrs by LC/MS/MS analysis; format: ADME, organism-based; outline: as §1
# [21] = Ratio of drug level in brain to plasma in C57BL/6 mouse at 25 mg/kg, ip after 0.5 to 2 hrs by LC/MS/MS analysis; format: ADME, organism-based; conditions: brain and plasma, read-out: BPR
# Outline: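 Intraperitoneal dose of 25 mg/kg in mice, three animals per time point. Compound levels in processed brain and in peripheral blood were measured at matched times. Individual brain-to-plasma concentration ratios were calculated for the 0.5 to 2 h time points.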
# [22] = molecular target: T1, Protein deacetylase HDAC6 (Homo sapiens, UniProt Q9UBN7); assay: Inhibition of human recombinant HDAC6 using acetyllysine tripeptide coupled with 7-amino-4-methylcoumarin as substrate by fluorescence assay
# T1 sequence (Q9UBN7 whole entry): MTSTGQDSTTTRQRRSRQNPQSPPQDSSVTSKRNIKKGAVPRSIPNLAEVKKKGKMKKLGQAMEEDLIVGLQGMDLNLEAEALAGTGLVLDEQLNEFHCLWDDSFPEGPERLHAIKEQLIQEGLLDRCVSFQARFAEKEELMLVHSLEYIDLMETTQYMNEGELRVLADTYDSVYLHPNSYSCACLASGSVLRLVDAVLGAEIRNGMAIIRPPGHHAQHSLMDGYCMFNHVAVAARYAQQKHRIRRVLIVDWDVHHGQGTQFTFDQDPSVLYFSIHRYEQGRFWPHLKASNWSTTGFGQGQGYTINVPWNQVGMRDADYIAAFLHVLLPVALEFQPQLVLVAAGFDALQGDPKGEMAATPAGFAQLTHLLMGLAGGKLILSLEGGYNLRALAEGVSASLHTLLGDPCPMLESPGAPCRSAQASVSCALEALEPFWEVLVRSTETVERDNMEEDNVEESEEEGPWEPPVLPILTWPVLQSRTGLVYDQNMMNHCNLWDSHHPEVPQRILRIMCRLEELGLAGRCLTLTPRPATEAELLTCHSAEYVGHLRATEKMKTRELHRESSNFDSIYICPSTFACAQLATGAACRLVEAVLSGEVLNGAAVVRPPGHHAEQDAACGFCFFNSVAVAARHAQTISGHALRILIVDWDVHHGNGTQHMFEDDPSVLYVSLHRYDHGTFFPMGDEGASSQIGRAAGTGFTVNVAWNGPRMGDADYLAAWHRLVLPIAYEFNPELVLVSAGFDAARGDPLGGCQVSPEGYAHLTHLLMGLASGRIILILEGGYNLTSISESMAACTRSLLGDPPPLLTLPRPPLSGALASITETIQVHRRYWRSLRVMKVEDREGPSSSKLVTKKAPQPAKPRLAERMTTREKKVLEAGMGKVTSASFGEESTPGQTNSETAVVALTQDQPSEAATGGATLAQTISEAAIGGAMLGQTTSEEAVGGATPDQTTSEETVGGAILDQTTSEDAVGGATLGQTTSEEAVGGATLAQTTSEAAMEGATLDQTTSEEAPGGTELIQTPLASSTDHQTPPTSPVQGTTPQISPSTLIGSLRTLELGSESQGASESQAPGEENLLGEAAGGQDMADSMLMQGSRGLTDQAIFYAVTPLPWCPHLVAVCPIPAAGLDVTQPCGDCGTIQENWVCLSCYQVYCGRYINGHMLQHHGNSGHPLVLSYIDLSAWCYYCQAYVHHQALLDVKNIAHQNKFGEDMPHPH
# [23] = molecular target: Histone deacetylase 5 (Homo sapiens) (UniProt Q9UQL6); assay: Inhibition of human recombinant HDAC5 using acetyllysine tripeptide coupled with 7-amino-4-methylcoumarin as substrate by fluorescence assay
# Chain of Histone deacetylase 5 (Homo sapiens) (Q9UQL6 whole entry): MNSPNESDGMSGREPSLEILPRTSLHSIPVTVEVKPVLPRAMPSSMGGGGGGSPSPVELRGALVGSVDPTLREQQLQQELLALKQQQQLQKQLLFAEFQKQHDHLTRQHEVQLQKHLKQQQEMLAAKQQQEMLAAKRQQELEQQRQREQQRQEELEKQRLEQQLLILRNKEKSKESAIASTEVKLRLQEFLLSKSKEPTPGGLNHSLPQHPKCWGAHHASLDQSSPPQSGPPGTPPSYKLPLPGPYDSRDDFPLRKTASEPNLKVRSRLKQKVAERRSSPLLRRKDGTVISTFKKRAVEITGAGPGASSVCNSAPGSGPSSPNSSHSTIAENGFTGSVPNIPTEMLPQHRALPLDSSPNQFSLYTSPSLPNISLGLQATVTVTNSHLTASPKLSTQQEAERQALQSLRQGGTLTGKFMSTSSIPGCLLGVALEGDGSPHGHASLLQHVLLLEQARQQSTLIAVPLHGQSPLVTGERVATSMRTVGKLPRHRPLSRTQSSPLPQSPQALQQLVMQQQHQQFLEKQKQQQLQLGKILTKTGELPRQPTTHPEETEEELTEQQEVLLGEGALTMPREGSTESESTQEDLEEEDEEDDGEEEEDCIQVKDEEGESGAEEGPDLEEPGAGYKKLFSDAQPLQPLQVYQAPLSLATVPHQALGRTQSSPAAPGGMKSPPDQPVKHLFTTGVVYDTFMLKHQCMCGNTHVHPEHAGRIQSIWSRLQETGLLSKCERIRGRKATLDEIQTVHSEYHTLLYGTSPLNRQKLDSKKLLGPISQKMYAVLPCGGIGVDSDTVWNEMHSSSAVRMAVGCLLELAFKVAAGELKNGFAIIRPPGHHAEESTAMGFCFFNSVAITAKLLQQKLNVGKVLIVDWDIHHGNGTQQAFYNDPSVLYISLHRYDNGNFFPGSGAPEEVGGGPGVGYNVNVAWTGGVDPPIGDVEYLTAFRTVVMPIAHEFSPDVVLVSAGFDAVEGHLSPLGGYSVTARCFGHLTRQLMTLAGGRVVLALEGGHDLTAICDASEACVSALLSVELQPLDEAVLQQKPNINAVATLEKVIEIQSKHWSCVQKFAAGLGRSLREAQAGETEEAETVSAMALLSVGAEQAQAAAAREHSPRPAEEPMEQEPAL
# Mus musculus [24] = organism: Mus musculus; assay: Inhibition of HDAC in mouse forebrain primary neurons assessed as acetylation of histone H3K9 at 1 to 10 uM after 24 hrs by immunofluorescence assay
# Outline: (§2)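 Mouse forebrain primary neuronal cultures (DIV13–14) treated 24 h at 1 and 10 μM, n=3. Cells fixed and immunostained for H3K9ac or H4K12ac; nuclear fluorescence intensity quantified by imaging. […] Mean ± SEM; unpaired t-test.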
# Mus musculus [25] = organism: Mus musculus; assay: Inhibition of HDAC in mouse forebrain primary neurons assessed as acetylation of histone H4K12 at 1 to 10 uM after 24 hrs by immunofluorescence assay; outline: as §2
smiles,measurement,setting,value
O=C(CCCCCC(=O)N/N=C/c1ccc(-c2ccncc2)cc1)NO,IC50,Histone deacetylase 1,3.1 nM
same,IC50,Histone deacetylase 2,14.2 nM
same,IC50,Histone deacetylase 3,1.8 nM
COc1ccc(Br)c(/C=N/NC(=O)CCCCCC(=O)NO)c1,IC50,Histone deacetylase 1,0.6 nM
same,IC50,Histone deacetylase 2,5 nM
same,IC50,Histone deacetylase 3,1.2 nM
Cc1ccccc1-c1ccc(/C=N/NC(=O)CCCCCC(=O)NO)cc1,IC50,Histone deacetylase 1,8 nM
same,IC50,Histone deacetylase 2,18.8 nM
same,IC50,Histone deacetylase 3,5.4 nM
O=C(CCCCCC(=O)N/N=C/c1ccc(-c2cccnc2)cc1)NO,Cmax,[1],79.1 nM
same,IC50,Histone deacetylase 1,1.1 nM
same,IC50,Histone deacetylase 2,10.8 nM
same,IC50,Histone deacetylase 3,0.8 nM
same,EC50,[2],140 nM
same,Cmax,[3],75.7 nM
same,Cmax,[4],45.2 nM
same,Cmax,[5],13.5 nM
same,Cmax,[6],9.73 nM
same,Cmax,[7],1900 nM
same,Cmax,[8],1670 nM
same,Cmax,[9],1220 nM
same,Cmax,[10],14.9 nM
same,Cmax,[11],6.45 nM
same,Cmax,[12],3.72 nM
same,Tmax,[13],1 h
same,AUC(0-t),[14],5.41 µM·h
same,AUC(0-inf),[15],5.42 µM·h
same,t1/2,Mus musculus [16],1.28 h
same,CL/F,[17],217 mL/min/kg
same,MRT,[18],1.6 h
same,Tmax,[19],1 h
same,AUC(0-t),[20],0.12 µM·h
same,Kp,[21],0.03
same,IC50,[22],0.5 nM
same,inhibition,[23],inactive
O=C(CCCCCC(=O)N/N=C/c1ccc(-c2cccs2)cc1)NO,IC50,Histone deacetylase 1,2.1 nM
same,IC50,Histone deacetylase 2,6.3 nM
same,IC50,Histone deacetylase 3,1.6 nM
O=C(CCCCC(=O)N/N=C/c1ccc(-c2ccccc2)cc1)NO,inhibition,Mus musculus [24],Active
same,IC50,Histone deacetylase 1,19 nM
same,IC50,Histone deacetylase 2,33 nM
same,IC50,Histone deacetylase 3,61 nM
same,inhibition,Mus musculus [25],Active
O=C(CCCCCC(=O)N/N=C/c1ccc(-c2cncnc2)cc1)NO,IC50,Histone deacetylase 1,3.2 nM
same,IC50,Histone deacetylase 2,21 nM
same,IC50,Histone deacetylase 3,2.4 nM
O=C(CCCCCCC(=O)N/N=C/c1ccc(-c2ccccc2)cc1)NO,inhibition,Mus musculus [24],Active
same,IC50,Histone deacetylase 1,0.7 nM
same,IC50,Histone deacetylase 2,1 nM
same,IC50,Histone deacetylase 3,2 nM
same,inhibition,Mus musculus [25],Active
COc1cc(O)cc(OC)c1/C=N/NC(=O)CCCCCC(=O)NO,IC50,Histone deacetylase 1,31.4 nM
same,IC50,Histone deacetylase 2,108 nM
same,IC50,Histone deacetylase 3,25.6 nM
O=C(CCCCCC(=O)N/N=C/c1ccc(-c2ccccc2)cc1)NO,IC50,Histone deacetylase 1,1.4 nM
same,IC50,Histone deacetylase 2,2.1 nM
same,IC50,Histone deacetylase 3,3.4 nM
same,EC50,[2],210 nM
same,Cmax,[3],60 nM
same,IC50,[22],0.6 nM
same,inhibition,[23],inactive
O=C(CCCCCC(=O)N/N=C/c1ccc(-c2ccccn2)cc1)NO,IC50,Histone deacetylase 1,2.3 nM
same,IC50,Histone deacetylase 2,6.9 nM
same,IC50,Histone deacetylase 3,1.4 nM
